Rows were chosen to be rich in hits. Some 0.8% of all compounds tested hit in one or more screens of this group.
Cathepsin G inh: human cathepsin G inhibitors, primary screen, biochemical, pooled compound mixtures, AMC fluorescence. P08311. purified enzyme, AMC-tetrapeptide fluorescence. inhibition, % at 5 µM (by protocol). actives 0.2% (n = 62,000);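 active = inhibition above 20% in each of the two mixture wells holding the compound; inactive = inhibition of 20% or less in either well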
FXIa inh mix: FXIa protease inhibitors in compound pools, primary screen, biochemical, 10-compound mixtures | inhibition, % at 5 µM | AID 680, 2007 | actives 0.19% (n = 62,000) | Coagulation factor XI (Homo sapiens), P03951 | purified FXIa, fluorogenic substrate, pooled mixtures;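 also: each value is inhibition by a whole ten-compound pool holding the compound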
Target sequence (P03951 19-387 limits assumed): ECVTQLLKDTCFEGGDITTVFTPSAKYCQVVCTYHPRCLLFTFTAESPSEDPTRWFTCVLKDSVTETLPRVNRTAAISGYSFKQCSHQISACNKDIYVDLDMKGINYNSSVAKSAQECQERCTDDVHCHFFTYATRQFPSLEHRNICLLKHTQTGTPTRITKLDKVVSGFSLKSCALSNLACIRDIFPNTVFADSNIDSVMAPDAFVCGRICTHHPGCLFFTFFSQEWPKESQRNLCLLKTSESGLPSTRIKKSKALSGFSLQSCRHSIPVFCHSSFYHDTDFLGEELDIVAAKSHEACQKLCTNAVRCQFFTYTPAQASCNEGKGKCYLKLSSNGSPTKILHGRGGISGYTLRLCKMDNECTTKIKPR
Target sequence (P03951 388-625 limits assumed): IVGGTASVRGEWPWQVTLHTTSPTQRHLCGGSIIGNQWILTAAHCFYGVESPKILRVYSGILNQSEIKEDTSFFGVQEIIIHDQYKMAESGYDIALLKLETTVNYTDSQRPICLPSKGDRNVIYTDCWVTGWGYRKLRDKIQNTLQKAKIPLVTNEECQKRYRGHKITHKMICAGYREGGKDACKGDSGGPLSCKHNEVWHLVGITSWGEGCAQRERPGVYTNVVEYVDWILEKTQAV
FXIIa mix inh: human factor XIIa inhibitors, primary screen, biochemical, pooled compound mixtures, fluorogenic substrate; Coagulation factor XII (Homo sapiens), P00748; purified FXIIa; inhibition, % at 5 µM; actives 0.2% (n = 62,000); AID 684, 2007
Htt clearance: clearance of mutant huntingtin inclusions, primary screen, imaging, HeLa Exon1htt(103Q)mCFP, confocal imaging; actives 0.42% (n = 47,000); inhibition, % at 1.5 µM; AID 853, 2007; aggregate imaging; zero = plate's median compound well;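 active = inhibition of aggregate fluorescence above about 70%, also judged a hit by eye on the cell image, limit read from the data, passing the limit was not always enough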;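 also: cells exposed to compound for three days before fixation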
C1s block: complement C1s protease inhibitors, primary screen, biochemical, 10-compound mixtures; mean inhibition % of two 10-compound mixtures (stronger effect = higher value), % at 5 µM (by protocol); purified C1s, fluorogenic AMC substrate, pooled mixtures; actives 0.16% (n = 62,000);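 active = inhibition above 20% in each of the two 10-compound mixture wells holding the compound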
AP complement: alternative complement pathway inhibitors, primary screen, biochemical, ELISA, human serum, orthogonally pooled compounds | LPS-coated ELISA, C3 deposition; tested in compound mixtures | actives 0.08% (n = 62,000) | inhibition, % at 5 µM;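 active = inhibition above 30% in each of the two pooled mixtures holding the compound, so the lower value exceeds 30%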
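Test system – human serum alternative complement pathway, C3 deposition on LPS-coated wells · Buffer or medium – diluted human serum in Mg2+-EGTA GVB++ · Compound dosing – 5 µM each compound, pools of ten, 50 µM per pool · Schedule – 1 h serum-compound exposure at 37 °C · Measured by – Anti-C3 ELISA, OD 450 nm · Read-out basis – percent inhibition of C3 deposition onto LPS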
A number is an active result; n = inactive; u = inconclusive; x = no result given. Rule as the data show it, unless noted: active = inhibition above about 20% (passing the limit was not always enough); inactive = the rest.

SMILES	Cathepsin G inh	FXIa inh mix	FXIIa mix inh	Htt clearance	C1s block	AP complement
Cc1nnc(SCCn2c(N3CC(C)CC(C)C3)nc3c2c(=O)[nH]c(=O)n3C)s1 (stereo not drawn)	n	n	n	x	n	n
O=C(NC1=NCCS1)NC12CC3CC(CC(C3)C1)C2	n	n	n	x	n	n
O=C(O)c1cccc(NS(=O)(=O)c2ccc(Cl)c(C(=O)O)c2)c1	n	n	21.9	n	n	n
COC(=O)c1cc(C(=O)OC)cc(N2C(=O)CC(Sc3nc(C)cc(C)n3)C2=O)c1 (stereo not drawn)	n	n	n	n	n	n
CN(C)S(=O)(=O)c1cccc(COC(=O)C2=COCCO2)c1	n	n	21	n	n	n
O=C(Nc1ccc2oc(=O)ccc2c1)c1cccnc1	n	n	n	x	23	n
COc1cc2cc(C(c3nnnn3C3CCCC3)N3CCCCCC3)c(=O)[nH]c2cc1OC (stereo not drawn)	n	n	n	n	n	n
CCOC(=O)Cc1nnc(NC(=O)C(CC)Sc2nnc3c4ccccc4n(C)c3n2)s1 (stereo not drawn)	n	n	n	x	22.3	n
COc1cccc(C(C(=O)NCc2ccco2)N(Cc2ccco2)C(=O)Cn2nnc3ccccc32)c1 (stereo not drawn)	x	x	x	80	x	x
N#C/C(=C(/O)CN1CCOCC1)c1nc2ccccc2s1	n	n	n	77.1	n	n
CN(C)S(=O)(=O)c1ccc(C(=O)Nc2ccc(OCC(=O)N3CCOCC3)cc2)cc1	n	n	n	n	n	n
CC(=O)Nc1ccc(NC(C)=O)s1	n	n	n	x	56	n
CCN(CC)c1ccc(NC(=O)CN2C(=O)CSc3ncccc32)c(C)c1	n	23	n	n	n	n
CCCCNC(=O)c1nc2ncc(Br)cn2n1	n	25.3	n	n	n	n
O=C(c1ccc(S(=O)(=O)N2CCCCC2)cc1)N1CCN(c2ccccc2)CC1	n	n	n	n	n	n
Cc1ccc(Cc2cnc(NC(=O)c3ccco3)s2)cc1	x	x	x	n	x	x
CCOC(=O)c1c(NC(=O)CSc2nc3cccnc3n2C)sc(C(C)=O)c1C	n	n	n	x	n	n
Nc1nc2c(c3c1c(=O)oc1ccccc13)CCCCC2	n	n	n	x	n	n
CN(CCOc1ccc(Cl)cc1)c1ccc(S(=O)(=O)N2CCCCC2)cn1	n	39.8	n	x	n	n
CC12CCC(C(=O)NCc3ccccc3)(OC1=O)C2(C)C (stereo not drawn)	n	n	n	x	n	n
CC(=O)Nc1ccc(-c2ccccc2)s1	n	n	n	n	n	n
CN(CCNC(=O)c1cccc(N2CCCC2=O)c1)Cc1ccccc1	n	n	24.1	x	n	n
CC(C)=CCSc1nnc([C@@H](NC(=O)OC(C)(C)C)C(C)C)o1	n	n	n	x	n	n
Cc1cccc(N2CCN(C(=O)c3cc4ccccc4oc3=O)CC2)c1C	n	n	n	n	n	n
NC(=O)C1CCN(CC(=O)N2c3ccccc3CCc3ccccc32)CC1	n	n	30	x	n	n
SMILES	Cathepsin G inh	FXIa inh mix	FXIIa mix inh	Htt clearance	C1s block	AP complement
COc1cc2cc(C(c3nnnn3C3CCCC3)N3CCCCC3)c(=O)[nH]c2cc1OC (stereo not drawn)	n	n	n	n	n	31
O=C(c1ccco1)N1CCN(S(=O)(=O)c2ccc(S(=O)(=O)NC3CCCCC3)cc2)CC1	n	n	n	x	71	n
CCCc1cc(C(=O)NC2CCCCC2)no1	n	n	n	x	n	n
NC(=O)c1ccsc1NC(=O)c1nc(-c2ccccc2)n(-c2ccccc2)n1	n	n	n	x	n	n
O=C(COC(=O)c1cccc(C(=O)OCC(=O)NC2CCCCC2)n1)NC1CCCCC1	n	n	n	n	n	n
CCCc1cc(C(=O)NC2CCCC2)no1	n	n	n	n	n	40
CCOc1ccccc1N(CC(=O)O)S(=O)(=O)c1ccccc1	n	40.3	n	n	n	n
CCOc1ccc(N2C(=O)CC(N3CCN(c4ccccc4F)CC3)C2=O)cc1 (stereo not drawn)	n	n	n	x	24	n
CC(C)CC(=O)Nc1ccc(OCC(=O)O)cc1	n	n	n	x	n	n
COC(=O)c1ccc(C2C(C(=O)OCC(C)C)=C(C)N=C3SCCC(=O)N32)cc1 (stereo not drawn)	n	29.2	n	x	n	n
Cc1cc(C)c(S(=O)(=O)N2CCCCC2)c(C)c1-n1ncnn1	n	n	n	n	n	n
CCOC(=O)N1CCN(C(=O)CC(=O)Nc2ccc3nc4n(c(=O)c3c2)CCCCC4)CC1	n	n	47	x	n	n
O=C(c1cnsn1)N1CCN(c2ccccn2)CC1	n	n	n	x	n	n
CCn1cc(C2=NOC(C(=O)Nc3cccc(C(C)=O)c3)C2)c(C)n1 (stereo not drawn)	n	n	n	x	n	n
CCC1S/C(=C(\C#N)C(=O)NCc2ccco2)N(c2ccc(F)cc2)C1=O (stereo not drawn)	n	n	n	n	n	n
CCCC(C(=O)NC1CCCC1)N(C(=O)Cn1nnc(-c2ccc(C)o2)n1)c1ccccc1OC (stereo not drawn)	n	n	n	x	n	n
Cc1ccc(NS(=O)(=O)c2cc(C(=O)N3CCOCC3)ccc2C)cc1C	n	n	n	u	21	n
COC(=O)C1=C(C)N=c2s/c(=C/c3cccs3)c(=O)n2C1c1ccc(F)cc1 (stereo not drawn)	x	x	x	n	x	x
C=C(C)c1cccc(C(C)(C)NC(=O)N2CC(C)OC(C)C2)c1 (stereo not drawn)	n	n	22	x	n	n
CCOC(=O)c1c(NC(=O)c2csc(C)c2)sc(C(C)=O)c1C	n	n	n	78	n	n
Cc1occc1-c1nnc(SCC(=O)N2CCc3ccccc32)o1	n	n	n	n	n	n
O=C(/N=C1\NC(=O)C(F)(C(F)(F)F)S1)NC1CCCCC1 (stereo not drawn)	n	24	n	x	n	n
Cc1ccc(C(=O)CC2(O)C(=O)N(C)c3ccccc32)o1 (stereo not drawn)	n	n	n	x	n	n
Cn1c(=O)[nH]c(=O)c2c1nc(Br)n2CCOc1ccccc1	n	n	n	n	n	n
COc1ccc(C(=O)NCCCCCC(=O)O)cc1OC	n	n	n	x	n	n
SMILES	Cathepsin G inh	FXIa inh mix	FXIIa mix inh	Htt clearance	C1s block	AP complement
CCOC(=O)N1CCN(C(=O)CN(c2cccc(C)c2)S(=O)(=O)c2ccccc2)CC1	n	n	n	x	n	n
CCS(=O)(=O)N1CCN(C(=O)C(c2ccccc2)c2ccccc2)CC1	x	x	x	n	x	x
Cc1cc(NC(=O)c2noc3c2CCc2ccccc2-3)no1	95	42	n	x	n	n
Cc1ccc(C(=O)c2cc(C)sc2NC(=O)CN2CCN(C(=O)c3ccco3)CC2)cc1	n	n	21	x	n	n
C=CCOc1cccc(C2c3c(oc4ccc(F)cc4c3=O)C(=O)N2CCCN2CCOCC2)c1 (stereo not drawn)	n	n	n	x	n	34
CNC(=O)CN(C1CCCCC1)S(=O)(=O)c1ccc(OC)c(Cl)c1	n	n	48	x	n	n

Source: PubChem (several laboratories)
